Among the data in ChEMBL document CHEMBL4373735, “N-alkyl-hydroxybenzoyl anilide hydroxamates as dual inhibitors of HDAC and HSP90, downregulating IFN-γ induced PD-L1 expression” (Eur J Med Chem, 2020) are Activity, IC50 and GI50 values, retold here.

Each structure is given as a SMILES string. Calls of active or inactive are those of the source. No cut-off for these calls is given here. Some results are limits rather than exact numbers.

Assay [1] deals with NCI-H1975. Nature of the assay: Induction of apoptosis in human NCI-H1975 cells assessed as activation of caspase 3 at 0.1 to 3 uM measured after 48 hrs immunoblot analysis. The assay is classed as functional, cell-based. In short, it runs like this:
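H1975 cells cultured with compound at the indicated concentrations for 48 h, then immunoblotted with the indicated antibodies. Lysis buffer was ice-cold RIPA-type with phosphatase and protease inhibitors, 30 min on ice. Proteins separated on 8-15% SDS-PAGE, transferred to PVDF, primary antibody overnight at 4°C, HRP secondary 1 h at room temperature, ECL detection.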
On the technique in general: Immunoblotting shows a protein as a band on a membrane.

The target in assay [2] is NAD-dependent protein deacetylase sirtuin-1 (Homo sapiens, UniProt Q96EB6). Nature of the assay: Inhibition of human recombinant N-terminal His-tagged SIRT1 (1 to 747 residues) expressed in Escherichia coli using Ac-RHK-K(Ac)-AMC as substrate after 30 mins in presence of NAD+ by fluorimetry analysis. In short, it runs like this: (§1)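 Isoform assays run by an outside contractor. […] Trichostatin A tested in parallel the same way as control.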

The subject of assay [3] is NCI-H1975. As to the kind of experiment: Cell cycle arrest in human NCI-H1975 cells assessed as increase in accumulation at sub-G1 phase at 0.1 to 3 uM after 48 hrs by propidium iodide/RNase staining based FACScan flow cytometry analysis. The class given is functional. Summed up: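 H1975 cells seeded at 2.5×10^5/well, left overnight, then exposed to DMSO or compound at several concentrations for 48 h. Washed in PBS, fixed in ice-cold 70% ethanol at -20 °C overnight, stained with propidium iodide 80 ug/ml plus 0.1% Triton X-100 and RNase A 100 ug/ml in PBS. DNA content read by FACScan.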
Background: Flow cytometry measures light scatter and fluorescence of single cells or particles in a stream.

In assay [4] the test system is NCI-H1975. As to the kind of experiment: cells. The class given is functional. The following applies: Homo sapiens, NCI-H1975, 48 h.
Assay [5] addresses Histone deacetylase 7 (Homo sapiens, UniProt Q8WUI4). As to the kind of experiment: Inhibition of recombinant human N-terminal GST-tagged HDAC7 (518 to 991 residues) expressed in baculovirus infected insect cells using Boc-K(Ac)-AMC as substrate after 90 mins by fluorimetry analysis. Summed up:
as §1

The subject of assay [6] is A549. As to the kind of experiment: Antiproliferative activity against human A549 cells assessed as cell growth inhibition after 48 hrs by sulforhodamine B assay. Particulars: Homo sapiens, A549, 48 h. The class given is functional. In short, it runs like this: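 Cells seeded at 5000/well overnight; baseline plate fixed with 10% TCA at time of compound addition (T0). Treated with DMSO or graded doses for 48 h, fixed with 10% TCA, stained with 0.4% (w/v) SRB in 1% acetic acid, washed with 1% acetic acid, dye solubilised in 10 mM Trizma base, absorbance at 515 nm. GI50 from T0-corrected growth; at least three independent experiments, SD reported.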

Assay [7] addresses Histone deacetylase 3 (Homo sapiens, UniProt O15379). As to the kind of experiment: Inhibition of human recombinant full length C-terminal His-tagged HDAC3 (1 to 428 residues) expressed in baculovirus infected insect cells using RHK-K(Ac)-AMC as substrate after 60 mins by fluorimetry analysis. In short, it runs like this:
as §1

Chain of Histone deacetylase 7 (Q8WUI4 whole entry, the tested form may be a part): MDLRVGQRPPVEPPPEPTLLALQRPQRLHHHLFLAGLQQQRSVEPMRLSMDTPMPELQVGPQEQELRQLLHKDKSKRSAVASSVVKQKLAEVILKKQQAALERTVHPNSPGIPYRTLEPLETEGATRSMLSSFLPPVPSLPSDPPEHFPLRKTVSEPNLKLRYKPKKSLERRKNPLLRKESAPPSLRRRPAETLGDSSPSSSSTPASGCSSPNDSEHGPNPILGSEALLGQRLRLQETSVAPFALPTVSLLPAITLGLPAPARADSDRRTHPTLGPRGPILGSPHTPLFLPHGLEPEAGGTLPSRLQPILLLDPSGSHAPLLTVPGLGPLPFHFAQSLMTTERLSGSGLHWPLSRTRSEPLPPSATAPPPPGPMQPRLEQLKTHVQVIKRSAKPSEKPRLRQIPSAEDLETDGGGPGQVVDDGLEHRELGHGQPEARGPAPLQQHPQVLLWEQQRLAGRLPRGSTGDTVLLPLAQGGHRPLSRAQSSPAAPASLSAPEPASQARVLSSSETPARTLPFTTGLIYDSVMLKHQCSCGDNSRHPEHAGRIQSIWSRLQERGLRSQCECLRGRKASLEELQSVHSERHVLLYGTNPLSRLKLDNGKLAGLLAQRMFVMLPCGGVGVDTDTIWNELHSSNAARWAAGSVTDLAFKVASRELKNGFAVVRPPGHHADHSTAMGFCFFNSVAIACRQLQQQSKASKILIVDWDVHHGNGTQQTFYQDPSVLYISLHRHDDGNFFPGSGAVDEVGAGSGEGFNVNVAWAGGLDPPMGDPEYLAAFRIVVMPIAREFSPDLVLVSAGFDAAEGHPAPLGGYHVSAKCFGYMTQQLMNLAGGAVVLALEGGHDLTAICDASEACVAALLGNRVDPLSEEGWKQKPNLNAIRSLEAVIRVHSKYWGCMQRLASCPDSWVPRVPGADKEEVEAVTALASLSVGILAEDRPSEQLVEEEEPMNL
Chain of NAD-dependent protein deacetylase sirtuin-1 (Q96EB6 whole entry, the tested form may be a part, canonical isoform): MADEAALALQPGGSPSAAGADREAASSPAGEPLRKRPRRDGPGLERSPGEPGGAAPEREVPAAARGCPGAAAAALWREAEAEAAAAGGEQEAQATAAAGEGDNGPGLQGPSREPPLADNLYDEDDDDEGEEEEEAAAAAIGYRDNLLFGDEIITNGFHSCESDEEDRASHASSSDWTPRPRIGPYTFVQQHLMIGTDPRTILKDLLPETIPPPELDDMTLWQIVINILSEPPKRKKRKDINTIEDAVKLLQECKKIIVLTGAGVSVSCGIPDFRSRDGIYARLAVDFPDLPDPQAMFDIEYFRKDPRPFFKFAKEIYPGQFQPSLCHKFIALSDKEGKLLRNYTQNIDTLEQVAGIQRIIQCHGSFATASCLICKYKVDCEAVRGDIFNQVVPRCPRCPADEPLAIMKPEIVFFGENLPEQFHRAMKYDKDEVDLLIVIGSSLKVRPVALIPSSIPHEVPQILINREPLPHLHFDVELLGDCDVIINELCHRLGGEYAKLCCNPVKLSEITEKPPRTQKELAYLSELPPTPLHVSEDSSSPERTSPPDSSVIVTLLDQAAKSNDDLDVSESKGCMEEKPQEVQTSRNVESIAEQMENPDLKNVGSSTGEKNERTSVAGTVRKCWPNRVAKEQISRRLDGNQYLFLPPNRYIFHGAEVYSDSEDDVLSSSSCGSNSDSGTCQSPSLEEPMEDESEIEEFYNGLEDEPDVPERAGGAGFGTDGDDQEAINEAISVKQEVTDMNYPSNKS
Chain of Histone deacetylase 3 (O15379 whole entry, the tested form may be a part): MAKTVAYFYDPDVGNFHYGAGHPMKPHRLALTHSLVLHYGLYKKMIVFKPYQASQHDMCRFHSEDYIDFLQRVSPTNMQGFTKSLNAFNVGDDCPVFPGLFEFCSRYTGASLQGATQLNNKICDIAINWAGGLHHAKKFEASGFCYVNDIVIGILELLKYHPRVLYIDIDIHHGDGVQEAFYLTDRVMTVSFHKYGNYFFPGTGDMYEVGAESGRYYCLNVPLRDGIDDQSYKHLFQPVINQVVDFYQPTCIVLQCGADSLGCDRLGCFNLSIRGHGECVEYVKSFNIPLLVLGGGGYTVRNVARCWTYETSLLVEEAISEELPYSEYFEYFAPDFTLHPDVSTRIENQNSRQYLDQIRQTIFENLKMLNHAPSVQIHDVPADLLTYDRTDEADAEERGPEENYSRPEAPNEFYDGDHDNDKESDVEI

Take `CC(C)c1cc(C(=O)N(C)c2ccc(NC(=O)CCCCCCC(=O)NO)cc2)c(O)cc1O`: the outcome in assay [1] and in assay [3] was Active. Moreover, the concentration for half-maximal inhibition (IC50) in assay [2] was greater than 10000 nM; in assay [5], greater than 10000 nM; in assay [7], 2060 nM. Besides, the concentration for 50% growth inhibition (GI50) was 690 nM in assay [4] and 770 nM in assay [6].
With `CC(C)c1cc(C(=O)N(C)c2ccc(NC(=O)CCCCCCCC(=O)NO)cc2)c(O)cc1O`, the result in assay [1] and in assay [3] was Active. For the same molecule, the IC50 is greater than 10000 nM in assay [2], 6400 nM in assay [5] and 1440 nM in assay [7]. For the same molecule, the GI50 in assay [4] worked out at 400 nM; in assay [6], 440 nM.

By IC50 is commonly meant the concentration needed to halve the response being measured. Usually GI50 stands for the concentration at which growth is held to half of that of the control.
